In ChEMBL document CHEMBL3102806, “1,2,4-Triazole/oxime hybrids as new strategy for nitric oxide donors: Synthesis, anti-inflammatory, ulceroginicity and antiproliferative activities” (Eur J Med Chem, 2014):

What was measured:
CCRF-CEM = assay: Growth inhibition of human CCRF-CEM cells after 48 hrs by sulforhodamine B assay; format: functional
Procedure, shortened: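 NCI full ~60 cell line panel. Five 10-fold concentrations from 10^-4 to 10^-8 M, 48 h continuous exposure, SRB protein read-out. Time-zero, control and treated absorbances give percentage growth. GI50 is the concentration where [(Ti−Tz)/(C−Tz)]×100 = 50; TGI is where Ti = Tz; LC50 is where [(Ti−Tz)/Tz]×100 = −50.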

MDA-MB-468 = assay: Growth inhibition of human MDA-MB-468 cells after 48 hrs by sulforhodamine B assay; format: functional; conditions: MDA-MB-468, 48 h
Procedure, shortened: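 NCI 60-cell-line panel (nine tumour subpanels), five-dose format: 10-fold dilutions from 10^-4 to 10^-8 M, 48 h continuous exposure, SRB protein stain. Percent growth at each level is derived from time-zero, untreated control and treated absorbances. GI50 is the concentration where [(Ti−Tz)/(C−Tz)]×100 = 50. Values outside the tested range are reported as above or below the limit.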

[1] = read-out: LC50 (the source's name)

`COc1ccc(-c2nnc(SCC(=O)Nc3ccc(/C(C)=N/O)cc3)n2-c2ccccc2)cc1OC` showed a GI50 (CCRF-CEM) of over 100 µM, a TGI (CCRF-CEM) of over 100 µM and a CC50 (CCRF-CEM; [1]) of over 100 µM. The GI50 (MDA-MB-468) was 16.4 µM, the TGI (MDA-MB-468) was over 100 µM and the CC50 (MDA-MB-468; [1]) was over 100 µM.
